Assay results taken from ChEMBL document CHEMBL4196128 (ACS Med Chem Lett, 2018).

Key:
[1] = Tmax in CD1 mouse at 30 mg/kg, po; type: ADME, organism-based; conditions: in vivo
Summary of the method: (§1)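 Oral dosing in male CD1 mice (30 mg/kg, n = 27), Sprague–Dawley rats (10 mg/kg, n = 3), beagle dogs (30 mg/kg, n = 3) and cynomolgus monkeys (10 mg/kg, n = 3). Mean Tmax was read from plasma concentration–time data. Bioavailability was derived from oral AUC(0–∞) compared with intravenous AUC.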

[2] = Volume of distribution at steady state in Beagle dog at 3 mg/kg, iv; type: ADME, organism-based, Canis lupus familiaris; conditions: in vivo, read-out: Vdss
Summary of the method: (§2)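 Intravenous dosing in male CD1 mice (10 mg/kg, n = 30), Sprague–Dawley rats (3 mg/kg, n = 3), beagle dogs (3 mg/kg, n = 3) and cynomolgus monkeys (1 mg/kg, n = 3). Vehicle was aqueous 20% hydroxypropyl-β-cyclodextrin. Mean residence time and steady-state volume of distribution were taken from plasma concentration–time profiles as mean parameters.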

hERG (KCNH2) [3] = molecular target: T1, hERG (KCNH2) (Homo sapiens, UniProt Q12809); experiment: Inhibition of human ERG at 10 uM by IonWork assay relative to control
[4] = Clearance in Beagle dog at 3 mg/kg, iv; type: ADME, organism-based, Canis lupus familiaris; conditions: in vivo
Summary of the method: (§3)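 The compound was given intravenously as an aqueous solution in 20% hydroxypropyl-β-cyclodextrin. Animals were male CD1 mice (10 mg/kg, n = 30), Sprague–Dawley rats (3 mg/kg, n = 3), beagle dogs (3 mg/kg, n = 3) and cynomolgus monkeys (1 mg/kg, n = 3). Plasma concentration–time data gave mean AUC(0–∞), half-life, mean residence time, clearance and Vd,ss.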

[5] = Half life in CD1 mouse at 10 mg/kg, iv; type: ADME, organism-based; conditions: in vivo; summary of the method: as §3
Mus musculus = experiment: Oral bioavailability in CD1 mouse at 30 mg/kg; type: ADME, organism-based; conditions: in vivo; summary of the method: as §1
Cytochrome P450 3A4 = Cytochrome P450 3A4 (Homo sapiens, UniProt P08684); experiment: Inhibition of CYP3A4 (unknown origin) co-incubated with substrate; type: ADME
[6] = Protein binding in Sprague-Dawley rat plasma at 10 uM; type: ADME, cell-free; conditions: read-out: PPB
[7] = Clearance in monkey at 1 mg/kg, iv; conditions: cynomolgus monkey, in vivo
[8] = Mean residence time in CD1 mouse at 10 mg/kg, iv; type: ADME, organism-based; conditions: in vivo; summary of the method: as §2
[9] = Half life in Beagle dog at 3 mg/kg, iv; type: ADME, organism-based, Canis lupus familiaris; conditions: in vivo; summary of the method: as §3
hERG (KCNH2) [10] = molecular target: T1, hERG (KCNH2); experiment: Inhibition of human ERG at 1 uM by IonWork assay relative to control
[11] = Volume of distribution at steady state in monkey at 1 mg/kg, iv; conditions: cynomolgus monkey, in vivo, read-out: Vdss
[12] = Volume of distribution at steady state in Sprague-Dawley rat at 3 mg/kg, iv; type: ADME, organism-based; conditions: in vivo, read-out: Vdss; summary of the method: as §2
Cytochrome P450 2C9 [13] = molecular target: T2, Cytochrome P450 2C9 (Homo sapiens, UniProt P11712); experiment: Inhibition of CYP2C9 (unknown origin) co-incubated with substrate; type: ADME
COLO 205 [14] = experiment: Antitumor activity against human COLO205 cells xenografted in nude mouse assessed as tumor growth inhibition at 40 mg/kg, po bid measured after 28 days relative to control; type: functional; conditions: COLO 205, po, 672 h, read-out: TGI
Summary of the method: (§4)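 Female nude mice carrying Colo-205 human colon tumor xenografts were randomized to oral dosing twice daily at 20, 40 or 60 mg/kg, or to vehicle. After 28 days of treatment, tumor growth inhibition or tumor regression was assessed relative to vehicle control, with P-value testing.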

COLO 205 [15] = experiment: Antitumor activity against human COLO205 cells xenografted in nude mouse assessed as tumor regression at 60 mg/kg, po bid measured after 28 days relative to control; type: functional; summary of the method: as §4
Cytochrome P450 1A2 = molecular target: T3, Cytochrome P450 1A2 (Homo sapiens, UniProt P05177); experiment: Inhibition of CYP1A2 (unknown origin) preincubated followed by substrate addition; type: ADME
T3 sequence (P05177 whole entry): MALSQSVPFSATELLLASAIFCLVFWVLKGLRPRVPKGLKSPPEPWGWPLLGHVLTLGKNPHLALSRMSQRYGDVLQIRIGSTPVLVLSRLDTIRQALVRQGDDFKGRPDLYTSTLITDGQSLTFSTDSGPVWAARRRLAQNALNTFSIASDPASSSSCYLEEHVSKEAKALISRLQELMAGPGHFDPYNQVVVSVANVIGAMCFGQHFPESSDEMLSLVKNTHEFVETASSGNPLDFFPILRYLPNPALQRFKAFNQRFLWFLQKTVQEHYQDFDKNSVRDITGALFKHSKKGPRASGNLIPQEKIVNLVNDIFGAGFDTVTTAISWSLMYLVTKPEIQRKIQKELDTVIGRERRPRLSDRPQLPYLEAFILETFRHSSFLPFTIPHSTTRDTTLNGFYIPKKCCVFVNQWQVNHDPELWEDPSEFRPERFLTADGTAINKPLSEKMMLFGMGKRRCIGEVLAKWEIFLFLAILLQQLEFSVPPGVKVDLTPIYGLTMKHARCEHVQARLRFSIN

[16] = Tmax in monkey at 10 mg/kg, po; conditions: cynomolgus monkey, in vivo
[17] = Protein binding in human plasma at 10 uM; type: ADME, cell-free; conditions: read-out: PPB
Cytochrome P450 2C8 = molecular target: T4, Cytochrome P450 2C8 (Homo sapiens, UniProt P10632); experiment: Inhibition of CYP2C8 (unknown origin) co-incubated with substrate; type: ADME
T4 sequence (P10632 whole entry): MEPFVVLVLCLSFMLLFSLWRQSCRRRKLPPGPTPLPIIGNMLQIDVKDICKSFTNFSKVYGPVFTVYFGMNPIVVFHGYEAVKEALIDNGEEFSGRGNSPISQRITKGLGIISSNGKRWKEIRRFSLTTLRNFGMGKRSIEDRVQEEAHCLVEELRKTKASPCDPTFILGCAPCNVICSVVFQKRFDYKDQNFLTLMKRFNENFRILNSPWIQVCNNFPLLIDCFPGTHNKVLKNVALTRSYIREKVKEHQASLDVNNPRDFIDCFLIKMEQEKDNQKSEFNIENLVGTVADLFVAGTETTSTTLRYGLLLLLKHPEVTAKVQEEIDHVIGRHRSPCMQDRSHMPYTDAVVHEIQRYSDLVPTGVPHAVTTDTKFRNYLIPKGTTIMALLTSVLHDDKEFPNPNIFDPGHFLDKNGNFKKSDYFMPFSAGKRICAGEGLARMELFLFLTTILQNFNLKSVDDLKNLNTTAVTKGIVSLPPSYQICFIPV

[18] = Protein binding in monkey plasma at 10 uM; type: ADME, cell-free, Macaca mulatta; conditions: rhesus monkey, read-out: PPB
[19] = Tmax in Beagle dog at 30 mg/kg, po; type: ADME, organism-based, Canis lupus familiaris; conditions: in vivo; summary of the method: as §1
Cytochrome P450 2D6 = Cytochrome P450 2D6 (Homo sapiens, UniProt P10635); experiment: Inhibition of CYP2D6 (unknown origin) preincubated followed by substrate addition; type: ADME
[20] = Volume of distribution at steady state in CD1 mouse at 10 mg/kg, iv; type: ADME, organism-based; conditions: in vivo, read-out: Vdss; summary of the method: as §2
COLO 205 [21] = experiment: Antitumor activity against human COLO205 cells xenografted in nude mouse assessed as tumor growth inhibition at 20 mg/kg, po bid measured after 28 days relative to control; type: functional; conditions: COLO 205, po, 672 h, read-out: TGI; summary of the method: as §4
[22] = Tmax in Sprague-Dawley rat at 10 mg/kg, po; type: ADME, organism-based; conditions: in vivo; summary of the method: as §1
Cytochrome P450 2C9 [23] = molecular target: T2, Cytochrome P450 2C9; experiment: Inhibition of CYP2C9 (unknown origin) preincubated followed by substrate addition; type: ADME

T2 sequence (P11712 whole entry): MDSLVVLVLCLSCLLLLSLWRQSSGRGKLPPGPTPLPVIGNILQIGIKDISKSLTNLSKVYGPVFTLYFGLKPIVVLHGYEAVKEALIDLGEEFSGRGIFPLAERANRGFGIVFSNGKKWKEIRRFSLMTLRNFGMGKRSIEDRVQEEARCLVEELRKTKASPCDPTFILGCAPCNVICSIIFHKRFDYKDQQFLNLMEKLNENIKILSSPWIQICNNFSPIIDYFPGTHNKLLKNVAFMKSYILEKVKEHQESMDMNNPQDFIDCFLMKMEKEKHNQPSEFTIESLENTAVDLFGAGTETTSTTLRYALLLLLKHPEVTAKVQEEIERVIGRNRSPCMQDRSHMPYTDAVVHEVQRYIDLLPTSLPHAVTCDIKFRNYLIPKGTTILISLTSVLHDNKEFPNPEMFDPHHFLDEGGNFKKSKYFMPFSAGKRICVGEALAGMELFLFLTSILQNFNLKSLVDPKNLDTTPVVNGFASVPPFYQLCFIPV
T1 sequence (Q12809 whole entry): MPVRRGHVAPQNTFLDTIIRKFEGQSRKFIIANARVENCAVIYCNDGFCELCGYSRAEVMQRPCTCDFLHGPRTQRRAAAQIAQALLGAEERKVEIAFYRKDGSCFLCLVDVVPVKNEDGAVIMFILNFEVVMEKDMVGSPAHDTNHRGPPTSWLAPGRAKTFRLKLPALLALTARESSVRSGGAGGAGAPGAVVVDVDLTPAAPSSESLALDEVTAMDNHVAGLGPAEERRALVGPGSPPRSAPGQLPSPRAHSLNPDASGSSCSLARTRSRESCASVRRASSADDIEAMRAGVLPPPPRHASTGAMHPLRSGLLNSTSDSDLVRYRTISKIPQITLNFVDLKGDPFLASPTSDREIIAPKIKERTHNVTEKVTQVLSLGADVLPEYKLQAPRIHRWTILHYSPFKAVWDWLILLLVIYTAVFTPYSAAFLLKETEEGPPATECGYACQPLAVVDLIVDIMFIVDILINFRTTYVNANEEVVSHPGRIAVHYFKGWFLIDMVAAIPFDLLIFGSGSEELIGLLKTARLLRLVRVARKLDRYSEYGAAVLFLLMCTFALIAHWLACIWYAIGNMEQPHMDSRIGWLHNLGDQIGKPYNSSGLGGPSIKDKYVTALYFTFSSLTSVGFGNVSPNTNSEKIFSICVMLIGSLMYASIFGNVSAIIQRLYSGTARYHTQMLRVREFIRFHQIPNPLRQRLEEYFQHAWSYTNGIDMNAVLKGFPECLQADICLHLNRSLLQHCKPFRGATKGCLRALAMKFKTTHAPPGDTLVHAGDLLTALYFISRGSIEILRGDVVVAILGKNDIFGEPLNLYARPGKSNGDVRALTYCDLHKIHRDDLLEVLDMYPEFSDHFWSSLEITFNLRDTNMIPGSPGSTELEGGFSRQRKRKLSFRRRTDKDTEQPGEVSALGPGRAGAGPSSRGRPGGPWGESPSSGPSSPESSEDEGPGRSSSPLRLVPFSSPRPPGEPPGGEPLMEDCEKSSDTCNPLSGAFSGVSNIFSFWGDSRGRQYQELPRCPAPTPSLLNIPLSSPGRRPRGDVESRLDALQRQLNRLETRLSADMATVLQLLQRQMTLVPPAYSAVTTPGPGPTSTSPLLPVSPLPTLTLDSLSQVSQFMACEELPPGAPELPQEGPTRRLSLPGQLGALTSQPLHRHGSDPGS
Chain of Cytochrome P450 2D6 (P10635 whole entry): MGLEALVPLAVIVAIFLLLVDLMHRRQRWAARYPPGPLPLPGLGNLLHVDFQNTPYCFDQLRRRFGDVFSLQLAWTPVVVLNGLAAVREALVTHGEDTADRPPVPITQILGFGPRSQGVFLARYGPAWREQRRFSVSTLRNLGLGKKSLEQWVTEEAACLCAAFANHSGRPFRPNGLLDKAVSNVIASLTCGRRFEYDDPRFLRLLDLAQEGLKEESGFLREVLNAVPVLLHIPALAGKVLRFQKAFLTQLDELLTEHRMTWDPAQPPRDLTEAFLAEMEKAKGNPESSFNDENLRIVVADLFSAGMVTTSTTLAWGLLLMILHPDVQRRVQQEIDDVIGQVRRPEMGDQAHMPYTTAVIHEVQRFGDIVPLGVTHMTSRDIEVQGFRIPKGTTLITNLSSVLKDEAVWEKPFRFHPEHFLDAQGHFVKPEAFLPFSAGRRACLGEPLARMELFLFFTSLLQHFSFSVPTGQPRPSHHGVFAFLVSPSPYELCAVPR
Chain of Cytochrome P450 3A4 (P08684 whole entry): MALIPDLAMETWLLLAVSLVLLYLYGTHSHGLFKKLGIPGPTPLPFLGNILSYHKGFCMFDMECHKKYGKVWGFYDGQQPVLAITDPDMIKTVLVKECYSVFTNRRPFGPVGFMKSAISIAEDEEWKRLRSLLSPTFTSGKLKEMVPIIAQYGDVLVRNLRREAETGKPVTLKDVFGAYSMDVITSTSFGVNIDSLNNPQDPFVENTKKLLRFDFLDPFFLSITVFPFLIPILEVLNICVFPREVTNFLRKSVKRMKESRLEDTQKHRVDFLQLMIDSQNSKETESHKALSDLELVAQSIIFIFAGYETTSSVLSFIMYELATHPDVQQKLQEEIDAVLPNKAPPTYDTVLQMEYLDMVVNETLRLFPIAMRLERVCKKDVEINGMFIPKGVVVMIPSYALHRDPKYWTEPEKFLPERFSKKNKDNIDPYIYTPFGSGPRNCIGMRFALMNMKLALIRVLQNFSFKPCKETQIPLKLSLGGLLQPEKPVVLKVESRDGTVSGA

CS[C@@]1(C(=O)Nc2ccc3[nH]nc(-c4ccc(OC(C)C)nc4)c3c2)CCN(CC(=O)N2CC=C(c3ccc(-c4ncn(C)n4)cc3)CC2)C1 [MK-8353]
Tmax [1]: 1 h
Vd [2]: 0.9 L/kg
inhibition at 10 µM (hERG (KCNH2) [3]): -0.2%
clearance [4]: 3.9 mL/min/kg
half-life [5]: 1.8 h
F (Mus musculus): 80%
IC50 (Cytochrome P450 3A4): > 5 µM
fraction unbound at 10 µM [6]: < 0.01
clearance [7]: 17.9 mL/min/kg
MRT [8]: 1.5 h
half-life [9]: 2.8 h
inhibition at 1 µM (hERG (KCNH2) [10]): -1.7%
Vd [11]: 2 L/kg
Vd [12]: 0.1 L/kg
IC50 (Cytochrome P450 2C9 [13]): > 5 µM
inhibition in vivo at 40 mg/kg (COLO 205 [14]): 88%
Activity (COLO 205 [15]): 40%
inhibition (INH) (Cytochrome P450 1A2): Not Active
Tmax [16]: 1.4 h
fraction unbound at 10 µM [17]: < 0.01
IC50 (Cytochrome P450 2C8): > 5 µM
fraction unbound at 10 µM [18]: < 0.01
Tmax [19]: 4 h
inhibition (INH) (Cytochrome P450 2D6): Not Active
Vd [20]: 3.3 L/kg
inhibition in vivo at 20 mg/kg (COLO 205 [21]): 37%
Tmax [22]: 1.7 h
IC50 (Cytochrome P450 2C9 [23]): > 5 µM
